Measurements reported in ChEMBL document CHEMBL1275458, “First molecular characterization of group B streptococci with reduced penicillin susceptibility” (2008).
Converted amounts (≈) assume the structure as drawn.

Tests used:
Streptococcus pneumoniae = test: Antimicrobial activity against Streptococcus pneumoniae ATCC 49619 by agar dilution method; assay type: functional
Method in brief: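 MIC by agar dilution per CLSI recommendations. The strain is a penicillin-susceptible S. pneumoniae quality-control strain, run alongside the clinical GBS isolates. β-lactams tested were penicillin G, penicillin V, ampicillin, oxacillin, cefazolin, cefepime, cefotaxime, ceftizoxime and meropenem.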

Streptococcus agalactiae [1] = test: Antimicrobial activity against penicillin-resistant Streptococcus agalactiae B1 by agar dilution method; assay type: functional
Method in brief: (§1)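 Agar dilution MICs run per the CLSI recommendation. S. pneumoniae ATCC 49619 was included as the quality control strain. β-lactams tested were penicillin G, penicillin V, ampicillin, oxacillin, cefazolin, cefepime, cefotaxime, ceftizoxime and meropenem. Test strains were S. agalactiae clinical sputum isolates and ATCC strains BAA-611 and 12403.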

Streptococcus agalactiae [2] = test: Antimicrobial activity against penicillin-resistant Streptococcus agalactiae B6 by agar dilution method; assay type: functional; method in brief: as §1
Streptococcus agalactiae [3] = test: Antimicrobial activity against penicillin-resistant Streptococcus agalactiae B7 by agar dilution method; assay type: functional; method in brief: as §1
Streptococcus agalactiae [4] = test: Antimicrobial activity against penicillin-resistant Streptococcus agalactiae B8 by agar dilution method; assay type: functional; method in brief: as §1
Streptococcus agalactiae [5] = test: Antimicrobial activity against penicillin-resistant Streptococcus agalactiae B10 by agar dilution method; assay type: functional; method in brief: as §1
Streptococcus agalactiae [6] = test: Antimicrobial activity against penicillin-resistant Streptococcus agalactiae B12 by agar dilution method; assay type: functional; method in brief: as §1
Streptococcus agalactiae [7] = test: Antimicrobial activity against penicillin-resistant Streptococcus agalactiae B40 by agar dilution method; assay type: functional; method in brief: as §1
Streptococcus agalactiae [8] = test: Antimicrobial activity against penicillin-resistant Streptococcus agalactiae B60 by agar dilution method; assay type: functional; method in brief: as §1
Streptococcus agalactiae [9] = test: Antimicrobial activity against penicillin-resistant Streptococcus agalactiae B68 by agar dilution method; assay type: functional; method in brief: as §1
Streptococcus agalactiae [10] = test: Antimicrobial activity against penicillin-resistant Streptococcus agalactiae B502 by agar dilution method; assay type: functional; method in brief: as §1
Streptococcus agalactiae [11] = test: Antimicrobial activity against penicillin-resistant Streptococcus agalactiae B503 by agar dilution method; assay type: functional; method in brief: as §1
Streptococcus agalactiae [12] = test: Antimicrobial activity against penicillin-resistant Streptococcus agalactiae B513 by agar dilution method; assay type: functional; method in brief: as §1
Streptococcus agalactiae [13] = test: Antimicrobial activity against penicillin-resistant Streptococcus agalactiae B514 by agar dilution method; assay type: functional; method in brief: as §1
Streptococcus agalactiae [14] = test: Antimicrobial activity against penicillin-resistant Streptococcus agalactiae B516 by agar dilution method; assay type: functional; method in brief: as §1
Streptococcus agalactiae [15] = test: Antimicrobial activity against penicillin-resistant Streptococcus agalactiae ATCC BAA-611 harboring PBP-2X Q557E mutant gene by agar dilution method; assay type: functional; method in brief: as §1
Streptococcus agalactiae [16] = test: Antimicrobial activity against penicillin-resistant Streptococcus agalactiae ATCC BAA-611 harboring PBP-2X V405A mutant gene by agar dilution method; assay type: functional; method in brief: as §1
Streptococcus agalactiae [17] = test: Antimicrobial activity against penicillin-susceptible Streptococcus agalactiae ATCC 12403 by agar dilution method
Streptococcus agalactiae [18] = test: Antimicrobial activity against penicillin-susceptible Streptococcus agalactiae ATCC BAA-611 by agar dilution method

| Compound | MIC (Streptococcus pneumoniae) | MIC (Streptococcus agalactiae [1]) | MIC (Streptococcus agalactiae [2]) | MIC (Streptococcus agalactiae [3]) | MIC (Streptococcus agalactiae [4]) | MIC (Streptococcus agalactiae [5]) | MIC (Streptococcus agalactiae [6]) | MIC (Streptococcus agalactiae [7]) | MIC (Streptococcus agalactiae [8]) | MIC (Streptococcus agalactiae [9]) | MIC (Streptococcus agalactiae [10]) | MIC (Streptococcus agalactiae [11]) | MIC (Streptococcus agalactiae [12]) | MIC (Streptococcus agalactiae [13]) | MIC (Streptococcus agalactiae [14]) | MIC (Streptococcus agalactiae [15]) | MIC (Streptococcus agalactiae [16]) | MIC (Streptococcus agalactiae [17]) | MIC (Streptococcus agalactiae [18]) |
| --- | --- | --- | --- | --- | --- | --- | --- | --- | --- | --- | --- | --- | --- | --- | --- | --- | --- | --- | --- |
| CC1(C)S[C@@H]2[C@H](NC(=O)COc3ccccc3)C(=O)N2[C@H]1C(=O)O [PENICILLIN V] | 0.5 µg/mL (≈ 1.43 µM) | 0.25 µg/mL (≈ 0.713 µM) | 0.5 µg/mL (≈ 1.43 µM) | 0.12 µg/mL (≈ 0.342 µM) | 0.25 µg/mL (≈ 0.713 µM) | 0.25 µg/mL (≈ 0.713 µM) | 0.5 µg/mL (≈ 1.43 µM) | 0.5 µg/mL (≈ 1.43 µM) | 0.25 µg/mL (≈ 0.713 µM) | 0.25 µg/mL (≈ 0.713 µM) | 0.25 µg/mL (≈ 0.713 µM) | 0.12 µg/mL (≈ 0.342 µM) | 1 µg/mL (≈ 2.85 µM) | 0.25 µg/mL (≈ 0.713 µM) | 0.25 µg/mL (≈ 0.713 µM) | 0.5 µg/mL (≈ 1.43 µM) | 0.12 µg/mL (≈ 0.342 µM) | 0.03 µg/mL (≈ 0.0856 µM) | 0.03 µg/mL (≈ 0.0856 µM) |
| CO/N=C(\C(=O)N[C@@H]1C(=O)N2C(C(=O)O)=CCS[C@H]12)c1csc(N)n1 [CEFTIZOXIME] | 0.12 µg/mL (≈ 0.313 µM) | 128 µg/mL (≈ 334 µM) | 32 µg/mL (≈ 83.5 µM) | 4 µg/mL (≈ 10.4 µM) | 64 µg/mL (≈ 167 µM) | 16 µg/mL (≈ 41.7 µM) | 32 µg/mL (≈ 83.5 µM) | 32 µg/mL (≈ 83.5 µM) | 32 µg/mL (≈ 83.5 µM) | 4 µg/mL (≈ 10.4 µM) | 16 µg/mL (≈ 41.7 µM) | 16 µg/mL (≈ 41.7 µM) | 64 µg/mL (≈ 167 µM) | 32 µg/mL (≈ 83.5 µM) | 16 µg/mL (≈ 41.7 µM) | 32 µg/mL (≈ 83.5 µM) | 16 µg/mL (≈ 41.7 µM) | 0.12 µg/mL (≈ 0.313 µM) | 0.12 µg/mL (≈ 0.313 µM) |
| Cc1onc(-c2ccccc2)c1C(=O)N[C@@H]1C(=O)N2[C@@H]1SC(C)(C)[C@@H]2C(=O)O [OXACILLIN] | 1 µg/mL (≈ 2.49 µM) | 4 µg/mL (≈ 9.96 µM) | 4 µg/mL (≈ 9.96 µM) | 2 µg/mL (≈ 4.98 µM) | 4 µg/mL (≈ 9.96 µM) | 4 µg/mL (≈ 9.96 µM) | 4 µg/mL (≈ 9.96 µM) | 8 µg/mL (≈ 19.9 µM) | 4 µg/mL (≈ 9.96 µM) | 4 µg/mL (≈ 9.96 µM) | 4 µg/mL (≈ 9.96 µM) | 2 µg/mL (≈ 4.98 µM) | 8 µg/mL (≈ 19.9 µM) | 4 µg/mL (≈ 9.96 µM) | 4 µg/mL (≈ 9.96 µM) | 4 µg/mL (≈ 9.96 µM) | 2 µg/mL (≈ 4.98 µM) | 0.25 µg/mL (≈ 0.623 µM) | 0.25 µg/mL (≈ 0.623 µM) |
| CO/N=C(\C(=O)N[C@@H]1C(=O)N2C(C(=O)O)=C(COC(C)=O)CS[C@H]12)c1csc(N)n1 [CEFOTAXIME] | 0.03 µg/mL (≈ 0.0659 µM) | 2 µg/mL (≈ 4.39 µM) | 1 µg/mL (≈ 2.2 µM) | 0.12 µg/mL (≈ 0.263 µM) | 0.25 µg/mL (≈ 0.549 µM) | 0.5 µg/mL (≈ 1.1 µM) | 0.5 µg/mL (≈ 1.1 µM) | 0.5 µg/mL (≈ 1.1 µM) | 0.25 µg/mL (≈ 0.549 µM) | 0.25 µg/mL (≈ 0.549 µM) | 0.25 µg/mL (≈ 0.549 µM) | 0.25 µg/mL (≈ 0.549 µM) | 1 µg/mL (≈ 2.2 µM) | 0.25 µg/mL (≈ 0.549 µM) | 0.25 µg/mL (≈ 0.549 µM) | 0.5 µg/mL (≈ 1.1 µM) | 0.12 µg/mL (≈ 0.263 µM) | 0.06 µg/mL (≈ 0.132 µM) | 0.06 µg/mL (≈ 0.132 µM) |
| CC1(C)S[C@@H]2[C@H](NC(=O)Cc3ccccc3)C(=O)N2[C@H]1C(=O)O [PENICILLIN G] | 0.25 µg/mL (≈ 0.748 µM) | 0.5 µg/mL (≈ 1.5 µM) | 0.25 µg/mL (≈ 0.748 µM) | 0.25 µg/mL (≈ 0.748 µM) | 0.25 µg/mL (≈ 0.748 µM) | 0.5 µg/mL (≈ 1.5 µM) | 0.25 µg/mL (≈ 0.748 µM) | 0.5 µg/mL (≈ 1.5 µM) | 0.25 µg/mL (≈ 0.748 µM) | 0.5 µg/mL (≈ 1.5 µM) | 0.5 µg/mL (≈ 1.5 µM) | 0.25 µg/mL (≈ 0.748 µM) | 1 µg/mL (≈ 2.99 µM) | 0.25 µg/mL (≈ 0.748 µM) | 0.25 µg/mL (≈ 0.748 µM) | 0.5 µg/mL (≈ 1.5 µM) | 0.25 µg/mL (≈ 0.748 µM) | 0.06 µg/mL (≈ 0.179 µM) | 0.06 µg/mL (≈ 0.179 µM) |
